# Assay outcomes deposited in PubChem BioAssay by The Scripps Research Institute Molecular Screening Center.
# In the library only some 2.7% were active in any assay of this set; here they are far more common.
# PAFAH1B2 FP inh – PAFAH1B2 (human) inhibition; P68402; inhibition, % at 3.39 µM; recombinant PAFAH1B2, FP-rhodamine activity probe, fluorescence polarization; AID 492953; 1.2% of 340,000 active;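 active means inhibition above the mean of all tested compounds plus 3 SD, cut at about 24% in these data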;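 further: 0% = enzyme with DMSO and 100% = wells lacking PAFAH1B2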
# ARFGAP1 inh – inhibits rat ARF GTPase activating protein 1. Q62848. Arfgap1-stimulated ARF1 GTP hydrolysis, GDP FP detection. inhibition, % at 16.5 µM. 0.26% of 360,000 active. AID 651572;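 active means inhibition above a per-plate limit, mean inhibition of low control wells plus 3 SD, cut at about 25% in these data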;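 further: 0% = DMSO wells with enzyme and 100% = wells lacking Arfgap1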
#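 System: truncated rat Arfgap1 GAP domain / Medium: HEPES-based buffer, pH 7.5 / Also added: N-terminally truncated human ARF1-GTP substrate / Incubation: enzyme reaction 120 min at 25 °C after 20 min preincubation / Measured by: FP of antibody-bound GDP Alexa 633 tracer, ex 620/em 688 nm / Replicates: singlicate, each compound tested once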
# ASAP1 inh – blocks human ASAP1-stimulated Arf1 GTP hydrolysis | Q9ULH1 | GDP FP detection | 0.19% of 360,000 active | inhibition, % at 16.5 µM; in the data active means inhibition above about 25%;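 further: 0% = vehicle with enzyme and substrate and 100% = no enzyme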
# Target sequence (Q9ULH1 325-724 limits assumed): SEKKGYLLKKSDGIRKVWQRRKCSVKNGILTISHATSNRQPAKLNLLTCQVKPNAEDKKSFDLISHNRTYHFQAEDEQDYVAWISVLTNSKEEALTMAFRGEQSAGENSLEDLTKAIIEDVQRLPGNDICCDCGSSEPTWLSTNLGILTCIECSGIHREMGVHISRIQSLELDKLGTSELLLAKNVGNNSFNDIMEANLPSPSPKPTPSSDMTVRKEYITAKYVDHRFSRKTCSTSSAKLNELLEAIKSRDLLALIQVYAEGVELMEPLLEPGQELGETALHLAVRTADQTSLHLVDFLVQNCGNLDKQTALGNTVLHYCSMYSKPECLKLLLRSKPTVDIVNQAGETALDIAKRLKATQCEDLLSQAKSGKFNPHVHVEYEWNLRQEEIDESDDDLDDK
# pPAFAH FP inh – inhibitors of human plasma PAF acetylhydrolase (pPAFAH); inhibition, % at 3.39 µM; AID 463082; recombinant pPAFAH, FP-rhodamine probe fluorescence polarization; Q13093; 1.5% of 330,000 active;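 active means inhibition above the mean inhibition across the screen plus 3 SD, cut at about 25% in these data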;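 further: inhibitors block binding of the rhodamine activity-based probe so polarization drops; 0% = enzyme with DMSO and 100% = wells lacking pPAFAH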
# PAFAH2 inh – PAFAH2 (human) inhibition. Q99487. recombinant PAFAH2, FP-rhodamine activity probe, fluorescence polarization. inhibition, % at 3.39 µM. 0.99% of 340,000 active. AID 492956;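 active means inhibition above the mean over all tested compounds plus 3 SD, cut at about 30% in these data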;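 further: inhibitors block probe labeling of enzyme so polarization drops; 0% = enzyme with DMSO and 100% = wells lacking PAFAH2 protein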
# PAFAH1B3 FP inh – inhibitors of human PAFAH1B3. Q15102. recombinant PAFAH1B3, FP-rhodamine probe, fluorescence polarization. inhibition, % at 3.39 µM. 0.28% of 340,000 active;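 active means inhibition above the screen-wide average of all tested compounds plus 3 SD, cut at about 25% in these data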;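 further: 0% = enzyme with DMSO only and 100% = wells lacking PAFAH1B3 protein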
# Target sequence (Q15102 whole entry, looked up): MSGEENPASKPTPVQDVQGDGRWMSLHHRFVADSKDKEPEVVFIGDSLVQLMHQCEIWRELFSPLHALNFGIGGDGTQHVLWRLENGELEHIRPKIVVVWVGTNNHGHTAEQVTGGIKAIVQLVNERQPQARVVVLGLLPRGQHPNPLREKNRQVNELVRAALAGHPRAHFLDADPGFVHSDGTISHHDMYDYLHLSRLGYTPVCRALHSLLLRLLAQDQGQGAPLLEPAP
# * marks the source's active call; other numbers are inactive results; / = not tested or not shown.
SMILES,PAFAH1B2 FP inh,ARFGAP1 inh,ASAP1 inh,pPAFAH FP inh,PAFAH2 inh,PAFAH1B3 FP inh
Cc1nn(-c2ccccc2)c2c1CC(=O)Nc1ccccc1-2,31*,6,-10,/,-4,15
COc1cccc(-c2nnc(Nc3nc4c(F)cccc4s3)o2)c1,14,7,-5,29*,25,9
Oc1ccc(O)c(/C(=N/Nc2ccccc2)c2ccccc2)c1,/,/,/,44*,/,/
O=S(=O)(O)c1cc(Cl)cc(N=Nc2ccc(O)cc2O)c1O,42*,-29,-2,/,35*,26*
C[C@H](CO)N1C[C@H](C)[C@@H](CN(C)C(=O)Nc2ccc(C(F)(F)F)cc2)Oc2c(NC(=O)c3ccncc3)cccc2C1=O,20,3,-2,-1,18,10
CCCSc1nc2cc(OC)c(OC)cc2c(=N)n1CCCN1CCOCC1,2,8,9,2,0,2
COc1cc(S(=O)(=O)Nc2ccc(C)cc2)ccc1NC(=O)c1ccncc1,0,-5,8,34*,6,2
COC(=O)Cc1nnn2c1[C@@H](C)[C@@H](c1ccccc1Br)OC[C@@H]2c1ccccc1,/,4,2,/,/,/
Cc1c(NC(=O)COc2c(F)c(F)c(F)c(F)c2F)c(=O)n(-c2ccccc2)n1C,4,27*,-7,2,0,1
Cc1ccc(S(=O)(=O)NNC(=O)C2CCCCC2)cc1,2,5,11,-4,-6,3
OC(c1nc2ccccc2[nH]1)C(O)c1nc2ccccc2[nH]1 (stereo not drawn),1,5,0,4,-5,4
O=C(OCc1c(Cl)cccc1Cl)c1cccnc1Cl,-2,6,4,32*,5,0
NC(=O)c1ncn([C@@H]2O[C@H](C(=O)N[C@H](Cc3c[nH]c4ccccc34)C(=O)O)[C@@H](O)[C@H]2O)n1,/,3,-10,/,/,/
O=C(Nc1ccc(Cl)cc1)Nc1ccc(S(=O)(=O)Nc2ncccn2)cc1,-1,-13,8,0,-5,2
N=C1/C(=C\c2coc3ccc(O)cc3c2=O)C(=O)N=C2SC=CN12,-2,2,3,26*,-6,-2
N#Cc1c(Nc2ccccc2)sc(C(=O)c2ccc(F)cc2)c1N,30*,-7,4,17,7,6
O=C1NN(c2ccc(Cl)c(Cl)c2)C(=O)/C1=C/c1ccc(-c2ccccc2C(=O)O)o1,26*,-6,2,/,30*,4
CC(=O)Nc1ccc(S(=O)(=O)NCC2CCN(C(=O)C(=O)c3cccs3)CC2)cc1,/,9,-11,/,/,/
O=Cc1ccc(C(=O)OCC(=O)N2CCCC2)cc1,-2,-12,-4,2,-6,0
CCOC(=O)CN(c1sc(C)c(C)c1C(=O)OCC)S(=O)(=O)c1ccc(C)cc1,/,13,3,/,/,/
O=C(COC(=O)c1ccncc1)Nc1ccccc1,1,-6,-7,3,-9,3
Brc1ccc(-c2noc(CCc3ccccc3)n2)o1,28*,13,-4,0,-6,10
COCCNC(=O)CSc1cc(-c2ccccc2)c2ccc(OC)cc2n1,1,1,-5,30*,1,6
CC1CCCCC1NC(=O)COC(=O)c1c2c(nc3ccccc13)/C(=C/c1ccco1)CC2 (stereo not drawn),6,2,-1,31*,27,13
COc1cc(CNc2ccc(N3CCCC3)cc2)ccc1OCc1ccccc1F,11,/,/,21,5,14
SMILES,PAFAH1B2 FP inh,ARFGAP1 inh,ASAP1 inh,pPAFAH FP inh,PAFAH2 inh,PAFAH1B3 FP inh
COc1cccc(=O)c2c(C)n(-c3cc(C)cc(C)c3)c(C)c12,7,14,2,23,59*,0
CCOC(=O)C1=C(C(=O)OCC)C2N(Cc3ccc(Br)cc3)c3ccccc3[C@@]23C[C@@H](C(=O)OC)N(S(=O)(=O)c2ccc(Br)cc2)C3=N1 (stereo partly drawn),/,-6,-5,/,/,/
C=CCNC(=O)C1CCN(S(=O)(=O)c2ccc(Br)cc2)CC1,33*,8,-4,4,-1,4
CCn1c(C)c(C(C)=O)c(NCc2ccccc2)nc1=S,15,-6,-10,26*,4,3
O=C(COC(=O)/C=C/c1cccc(C(F)(F)F)c1)Nc1cccc(S(=O)(=O)NC2=NCCC2)c1,/,0,-3,/,/,/
O=C(CNC(c1ccccc1)c1ccccc1)Nc1ccccc1Br,4,-1,6,32*,6,-3
COC(=O)C1=C(C)N(Cc2ccccc2C(F)(F)F)C(=NCc2ccccc2)NC1c1ccc(Cl)cc1 (stereo not drawn),/,11,0,/,/,/
O=[N+]([O-])c1ccc(O)c(/C=N/Nc2nc3ccccc3[nH]2)c1,35*,-3,3,12,-1,16
O=C(C(Cl)Cl)N1CCN(Cc2ccccc2)CC1,2,-10,-11,0,1,4
NC(=O)c1ccc(NC(=O)COC(=O)c2ccc3c(c2)OCCO3)cc1,5,4,-5,0,18,11
C=CCn1c(SCC(=O)c2cccs2)nc2sc(C)cc2c1=O,0,-10,0,25*,1,4
Cc1nnc(-c2cccc(Br)c2)c2cn(-c3ccc(Br)cc3)nc12,-1,22,10,3,-18,2
N/C(Cc1ccc(Cl)cc1Cl)=N\OC(=O)Cc1ccccc1,17,7,0,7,0,-1
Cc1cc(SCC(=O)N/N=C/c2ccc(O)c(O)c2)c(C)cc1Br,3,7,12,26*,-8,23
c1ccc(C(CN2CCCCC2)Oc2ccccn2)cc1 (stereo not drawn),3,-5,3,/,-5,-4
COc1ccc(NS(=O)(=O)c2cccc(C(=O)NCc3cccnc3)c2)cc1,3,7,5,27*,6,3
O=C(Cn1cc[n+](CC(=O)c2ccc(Cl)cc2Cl)c1)c1ccc(Cl)cc1Cl,/,2,10,33*,/,/
CCC1=C(c2ccc(OC)cc2)CCC(C(=O)O)C1C (stereo not drawn),6,-4,7,/,0,11
O=c1[nH]c2cc(Cl)ccc2n1-c1ccccc1,1,4,-5,28*,7,4
